Experimental findings from ChEMBL document CHEMBL2057117, “Oxoquinoline acyclonucleoside phosphonate analogues as a new class of specific inhibitors of human immunodeficiency virus type 1” (Bioorg Med Chem Lett, 2012) are described below.

A word on the EC50: it is the midpoint of the concentration-response curve. The CC50 is the concentration at which the toxic effect on the cells reaches its halfway point. A low value points to greater toxicity to the cells. Broadly, the Ki is the dissociation constant of the complex between target and ligand, obtained from inhibition or displacement. Low values mean higher affinity, high ones lower affinity.

Molecules are shown by their SMILES.

The subject of data set [1] is Human immunodeficiency virus 1. Kind of data set: Antiviral activity against R5-tropic Human immunodeficiency virus 1 Ba-L subtype B infected in human PBMC assessed as inhibition of viral replication after 7 days by ELISA. Format: functional, organism-based. The settings on record: 168 h. An outline of the steps: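 Phytohemagglutinin-stimulated PBMCs (2–3 days), then kept in medium with recombinant human IL-2, infected with HIV-1 Ba-L (R5-tropic, subtype B) and treated with a range of concentrations (µM). After 7 days, p24 antigen in culture supernatants was measured by capture ELISA. EC50 is the concentration reducing replication 50% versus infected controls. Mean ± SD of three independent experiments. AZT positive control.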

A short description of data set [2]: Cytotoxicity against human PBMC after 7 days by XTT assay. Format: cell-based. Particulars: PBMC (peripheral blood mononuclear cells). In a few lines: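 Confluent PBMCs were exposed to a range of compound concentrations for 7 days, and viability was then read by XTT. CC50 is the concentration giving 50% cytotoxicity relative to untreated controls. Mean ± SD of three independent experiments.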

The nature of data set [3]: Selectivity ratio of CC50 for human PBMC to EC50 for R5-tropic Human immunodeficiency virus 1 Ba-L subtype B. An outline of the steps:
(§1)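 Selectivity index is calculated as CC50 (XTT viability in PBMCs, 7 days) divided by EC50 (p24 ELISA, HIV-1 Ba-L-infected PBMCs, 7 days).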

The subject of data set [4] is Human immunodeficiency virus 1. The experiment in a line: Antiviral activity against Human immunodeficiency virus 1 infected in human PBMC assessed as inhibition of viral replication. Format: functional, organism-based. An outline of the steps:
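Human PBMCs stimulated with phytohemagglutinin for 2–3 days, then kept in medium with recombinant human IL-2. Cells infected with HIV-1 Ba-L (R5-tropic, subtype B) and exposed to a range of compound concentrations for seven days. Supernatant p24 antigen measured by capture ELISA. EC50 is the concentration giving 50% less replication than infected controls. Mean ± SD of three independent experiments.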

For data set [5], the target named is Human immunodeficiency virus type 1 reverse transcriptase (Human immunodeficiency virus 1, UniProt Q72547). The experiment in a line: Inhibition of Human immunodeficiency virus 1 reverse transcriptase.
The subject of data set [6] is Human immunodeficiency virus 1. The experiment in a line: Antiviral activity against Human immunodeficiency virus 1 Ba-L infected in macrophages assessed as inhibition of viral replication. The class given is functional, organism-based.
A short description of data set [7]: Selectivity ratio of CC50 for human PBMC to EC50 for Human immunodeficiency virus 1 Ba-L. In a few lines:
as §1

As to `CCOC(=O)c1cn(CP(=O)(OC(C)C)OC(C)C)c2ccc(Cl)cc2c1=O`, in data set [1], the EC50 came out at 8.1 µM. Besides, the cytotoxic concentration (CC50) at 168 h in data set [2] came to 1240 µM. The “Ratio CC50/EC50” value in data set [3] was 152.4.

Regarding `CCOC(=O)c1cn(CP(=O)(OC(C)C)OC(C)C)c2ccccc2c1=O`, in data set [1], the EC50 came out at 7.3 µM. Besides, the midpoint of cytotoxicity in data set [2], the CC50 at 168 h, lay at 2310 µM. Besides, the “Ratio CC50/EC50” value in data set [3] was found to be 316.4.

As to `CCOC(=O)c1cn(CP(=O)(OC(C)C)OC(C)C)c2cc(Cl)ccc2c1=O`, in data set [1], the EC50 turned out to be 21 µM. In addition, in data set [2], the CC50 at 168 h was determined as 828 µM. For the same compound, the “Ratio CC50/EC50” value in data set [3] is listed as 39.4.

Take `CCOC(=O)c1cn(CP(=O)(OC(C)C)OC(C)C)c2ccc(Br)cc2c1=O`: the EC50 in data set [1] was determined as 56 µM. This compound showed a CC50 at 168 h in data set [2] of 802 µM. Moreover, the “Ratio CC50/EC50” value in data set [3] was 14.3.

As to `CCOC(=O)c1cn(CP(=O)(OC(C)C)OC(C)C)c2cc(Br)ccc2c1=O`, the EC50 in data set [1] worked out at 61.2 µM. The same compound registered a CC50 at 168 h in data set [2] of 731 µM. The “Ratio CC50/EC50” value in data set [3] is given as 11.9.

Consider `CCOC(=O)c1cn(CP(=O)(OC(C)C)OC(C)C)c2ccc(F)cc2c1=O`, for which, in data set [1], the EC50 came to 0.4 µM. In data set [2], this compound registered a CC50 at 168 h of 2500 µM. The “Ratio CC50/EC50” value in data set [3] was 6240.

With `CCOC(=O)c1cn(CP(=O)(OC(C)C)OC(C)C)c2cc(F)ccc2c1=O`, in data set [1], the EC50 worked out at 0.2 µM. In addition, it took 2940 µM to reach half-maximal cytotoxicity in data set [2] (CC50 at 168 h). In addition, the “Ratio CC50/EC50” value in data set [3] is reported as 14675.

As to `CCOC(=O)c1cn(CP(=O)(OC(C)C)OC(C)C)c2ccc(C)cc2c1=O`, the EC50 in data set [1] came out at 21.3 µM. For the same compound, in data set [2], it took 1320 µM to reach half-maximal cytotoxicity (CC50 at 168 h). For the same compound, the “Ratio CC50/EC50” value in data set [3] is recorded as 61.3.

Regarding `CCOC(=O)c1cn(CP(=O)(OC(C)C)OC(C)C)c2cc(C)ccc2c1=O`, the EC50 in data set [1] is 9 µM. Also, in data set [2], the CC50 at 168 h was determined as 1120 µM. The “Ratio CC50/EC50” value in data set [3] was found to be 123.9.

In the case of `CCOC(=O)c1cn(CP(=O)(OC(C)C)OC(C)C)c2ccc([N+](=O)[O-])cc2c1=O`, the EC50 in data set [1] amounted to 38 µM. The compound also showed a CC50 at 168 h in data set [2] of 931 µM.

Consider `CCOC(=O)c1cn(CP(=O)(OC(C)C)OC(C)C)c2cc([N+](=O)[O-])ccc2c1=O`, for which the EC50 in data set [1] amounted to 22 µM. This compound also gave a CC50 at 168 h in data set [2] of 812 µM. In addition, the “Ratio CC50/EC50” value in data set [3] came out at 36.9.

With `O=C(O)c1cn([C@@H]2O[C@H](CO)[C@@H](O)[C@H]2O)c2ccc(Cl)cc2c1=O`, the EC50 was 1.5 µM in data set [4] and 4.9 µM in data set [6]. Also, the Ki in data set [5] was determined as 0.5 µM. For the same compound, the “Ratio CC50/EC50” value in data set [7] amounted to 1134.

As for `Cc1cn([C@H]2C[C@H](N=[N+]=[N-])[C@@H](CO)O2)c(=O)[nH]c1=O` [ZIDOVUDINE], the EC50 in data set [1] is 0.16 µM. The same compound showed a CC50 at 168 h in data set [2] of 128 µM.
